FGF22 binding = shifts melting point of recombinant human FGF22 | hit rate 1.5% among 340,000 | Q9HCT0 | recombinant FGF22 thermal shift, SYPRO orange fluorescence; percent of sucrose octasulfate shift, DMSO zero | activity (Tm shift, normalised), % at 9.99 µM;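 active = mean Tm shift, scaled 0 neutral to 100 positive control, at about 1.3% or above, every replicate too, limit read from the data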
Target sequence (Q9HCT0 whole entry, looked up): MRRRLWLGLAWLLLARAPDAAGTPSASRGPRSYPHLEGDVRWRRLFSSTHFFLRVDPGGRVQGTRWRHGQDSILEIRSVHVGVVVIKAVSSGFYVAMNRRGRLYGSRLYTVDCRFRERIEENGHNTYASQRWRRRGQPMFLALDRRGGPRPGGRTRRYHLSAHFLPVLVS
697 NFkB inh = inhibitors of the PMA/ionomycin-induced NF-kB reporter in 697 B cells | 697 B-cell NF-kB luciferase reporter, 16 h | inhibition, % at 4 µM | hit rate 0.33% among 330,000 | AID 435022; in the data active = inhibition above about 35%
NR2E3 ag-1 = NR2E3 (human) agonism; GST-NR2E3/biotin-RetCOR TR-FRET, 1536-well; inhibition of corepressor binding, % at 4.78 µM; Q9Y5X4; AID 2300; hit rate 0.12% among 320,000;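 active = percent inhibition above the cutoff of mean plus 3 SD of all tested compounds, set per screening campaign, cut at about 20% in these data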;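 also: 0% = DMSO wells and 100% = biotin wells as full block of FRET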
Target sequence (Q9Y5X4 whole entry, looked up): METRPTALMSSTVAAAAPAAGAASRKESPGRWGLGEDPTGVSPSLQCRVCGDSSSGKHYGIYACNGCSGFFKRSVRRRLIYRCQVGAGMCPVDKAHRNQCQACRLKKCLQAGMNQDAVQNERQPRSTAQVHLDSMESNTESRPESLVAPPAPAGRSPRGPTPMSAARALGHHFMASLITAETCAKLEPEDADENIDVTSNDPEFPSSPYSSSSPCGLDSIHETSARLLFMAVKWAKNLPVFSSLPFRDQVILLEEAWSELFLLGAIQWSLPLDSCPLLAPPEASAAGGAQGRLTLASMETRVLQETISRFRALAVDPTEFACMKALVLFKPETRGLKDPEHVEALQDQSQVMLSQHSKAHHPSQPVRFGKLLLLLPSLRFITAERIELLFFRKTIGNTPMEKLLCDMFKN
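Material – GST-tagged NR2E3 plus biotinylated RetCOR corepressor · Quantity – NR2E3 fusion 1.35 nM · Times – 5 h incubation at 4 °C · Medium – pH 7.5 Tris-based buffer · Technique – TR-FRET, Eu(K)-anti-GST donor, streptavidin-D2 acceptor, ex 340, em 617/671 nm · Benchmarks – high control biotin, low control 0.6% DMSO · Format – 1536-well plates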
miR122 inh = miR-122 inhibition in Huh7 cells. activation (reporter increase), % at 12.5 µM. Huh7 miR-122 Renilla luciferase sensor, 48 h; neutral wells = 0, positive control = 100. AID 602342. hit rate 0.3% among 340,000;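 active = mean replicate activation score at least 90 and every replicate individually at or above 90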;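 also: higher luciferase means less miR-122 activity so hits act as miR-122 inhibitors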
NR2E3 ag-2 = agonists of human NR2E3 nuclear receptor; CHO-S Gal4-NCOR/VP16-NR2E3 two-hybrid, luciferase; inhibition of corepressor binding, % at 3.98 µM; hit rate 0.35% among 360,000;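 active = inhibition above the mean of all tested compounds plus 3 SD, cut at about 70% in these data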;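 also: 0% = DMSO with NR2E3 transfected cells and 100% = cells lacking NR2E3 construct; higher means lower luciferase signal from less NR2E3 corepressor binding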
Jurkat NFkB inh = inhibitors of the PMA/ionomycin-induced NF-kB reporter in Jurkat cells; hit rate 0.53% among 330,000; inhibition, % at 4 µM; PMA/ionomycin-induced NF-kB luciferase reporter, luminescence; in the data active = inhibition above about 50%
* marks the source's active call; other numbers are inactive results; · = no result given; [ ] = dose if it differs, or a comment. Compounds with a hit are over-represented: about 2.2% of the library has one in this group of screens.

SMILES	FGF22 binding	697 NFkB inh	NR2E3 ag-1	miR122 inh	NR2E3 ag-2	Jurkat NFkB inh
Cc1c(C(=O)NC(=S)Nc2ccc(N3CCOCC3)cc2)cccc1[N+](=O)[O-]	43*	-1	-4	·	-12	-11
Cc1ccc2c(CN3CCCc4ccccc43)cc(=O)oc2c1C	·	-13	0	147*	-38	8
COc1ccccc1NC(=O)/C(C#N)=C/c1c(C)nn(-c2ccc(F)cc2)c1Cl	43*	1	-2	·	5	-1
Cc1ccccc1S(=O)(=O)NCC[C@H]1CC[C@@H](NS(=O)(=O)c2ccccc2C)[C@H](CO)O1	0	·	·	-3[16.7 µM]	·	·
CCCc1nnc(NC(=O)CCC(=O)Nc2ccc(Cl)cc2)s1	0	-8	4	-2	-6	-1
CC(C)NC(=O)N(C)C[C@@H]1OCCCC[C@H](C)Oc2ccc(NC(=O)Nc3ccc(C(F)(F)F)cc3)cc2C(=O)N([C@@H](C)CO)C[C@H]1C	1	·	·	-5[16.7 µM]	·	·
O=[N+]([O-])c1cc(S(=O)(=O)Nc2ccc(Cl)cc2)ccc1N/N=C/c1ccncc1	0	-39	-4	279*	-24	17
C[C@@H]1CN([C@H](C)CO)C(=O)Cc2cc(NC(=O)C3CC3)ccc2O[C@H]1CN(C)S(=O)(=O)c1ccc(Cl)cc1	0	·	·	1[16.7 µM]	·	·
Cc1cc(C=C2C(=O)c3ccccc3C2=O)c(C)n1-c1ccccc1	·	-31	2	-8	-8	-9
O=C(OCCN=C1NS(=O)(=O)c2ccccc21)c1ccccc1	·	21	2	215*	21	10
C[C@H]1CN([C@@H](C)CO)S(=O)(=O)c2ccc(/C=C/c3ccccc3)cc2O[C@H]1CN(C)C(=O)c1cccnc1	0	·	·	8[16.7 µM]	·	·
OCCNC(=S)Nc1ccc(Cl)c(Cl)c1	1.4*	-37	-1	2	-16	16
CC(CC(=O)OCC(=O)NC1CCS(=O)(=O)C1)c1ccccc1 (stereo not given)	43*	13	·	-3	7	19
C[C@H](O)C#Cc1ccc2c(c1)O[C@H](CN(C)C(=O)CN(C)C)[C@@H](C)CN([C@@H](C)CO)S2(=O)=O	-1	·	·	1[16.7 µM]	·	·
Nc1c(Cl)cnc(C(Cl)(Cl)Cl)c1Cl	43*	9	3	·	-9	1
C=CCNC(=O)/C(C#N)=C/c1ccc(C(=O)O)cc1	0	12	-2	3	-7	-12
CCN(CC)C(=O)[C@H]1CC(CC(=O)NCCc2ccccn2)C(=O)N2CCc3c([nH]c4ccc(OC)cc34)[C@]12C (stereo not given in full)	0	9	·	-6	15	·
Cc1ccc(S(=O)(=O)N(CC(=O)N/N=C/c2ccccc2C(=O)O)c2cc(Cl)cc(Cl)c2)cc1	43*	3	5	·	-33	-11
CNC[C@H]1OCCCC[C@H](C)Oc2ccc(NC(=O)c3ccccc3)cc2C(=O)N([C@H](C)CO)C[C@H]1C	·	·	·	4[16.7 µM]	·	·
CCOC(=O)c1ccc(S(=O)(=O)N2CCN(C(=O)c3nn(C)c(=O)c4ccccc34)CC2)cc1	43*	4	0	·	19	8
COc1ccc(Br)cc1CSC(=N)N	0	-2	-2	-3	-9	-1
CN(C)C(=O)c1ccc(-c2ccc(C3[C@@H]4CNC[C@H]3N4)cc2)cc1 (stereo not given in full)	0	·	·	·	·	·
CO[C@H]1CN(C)C(=O)c2cc(NC(=O)C3CC3)ccc2OC[C@H](C)N(C(=O)c2ccccc2)C[C@@H]1C	0	·	·	·	·	·
O=C(CCc1nnc(CCCCc2ccccc2)o1)NCCn1cccn1	43*	3	3	·	11	0
CCOc1ccc(C(C)=O)cc1CSc1nc(C)cc(C)n1	0	-6	-1	0	-14	5
SMILES	FGF22 binding	697 NFkB inh	NR2E3 ag-1	miR122 inh	NR2E3 ag-2	Jurkat NFkB inh
COc1ccc(CN(C)C[C@H]2OCCCC[C@@H](C)Oc3ccc(NS(=O)(=O)c4ccc(F)cc4)cc3C(=O)N([C@@H](C)CO)C[C@H]2C)cc1	0	·	·	-3[16.7 µM]	·	·
CC(=O)/C=C1/C(=O)Nc2ccccc21	44*	16	0	·	14	0
CC(=O)CCC(=O)OCC(=O)Nc1ccc(SC(F)F)cc1	43*	4	1	-2	-13	-10
CCC(C)[C@H](NS(=O)(=O)c1ccc(F)cc1Br)C(=O)OC (stereo not given in full)	43*	·	·	-7	-20	·
CC(=O)c1ccc(NC(=O)CSc2nnc(Cn3cnc4ccccc43)o2)cc1	43*	5	0	-3	1	2
CCN1[C@H](C(=O)N2CCN(C)CC2)[C@@H](CO)[C@@H]2Cn3c(ccc(-c4ccccc4)c3=O)[C@@H]21	0	·	·	-1[16.7 µM]	·	·
CCOC(=O)/C(N=Nc1c(C)n(C)n(-c2ccccc2)c1=O)=C(/O)c1ccccc1	43*	15	3	·	2	5
Cc1c(C(=O)O)[nH]c2c1C(=O)CC(c1ccc(C(C)(C)C)cc1)C2 (stereo not given)	0	-12	-1	-3	-31	0
O=C(NC(=S)Nc1cc(S(=O)(=O)N2CCOCC2)ccc1O)c1ccco1	5.5*	-4	-2	3	-27	11
Cc1cccc(S(=O)(=O)N2CCCCN3[C@H](C2)[C@@H](c2ccc(-c4cccnc4)cc2)[C@@H]3CO)c1	0	·	·	19[16.7 µM]	·	·
COc1ccc(NC(=O)Cc2cccc(F)c2)cc1S(=O)(=O)Nc1ccccc1Cl	0	-4	3	332*	-3	-5
CC(=O)NC[C@H]1[C@H](c2ccc(-c3ccccc3F)cc2)[C@H](CO)N1C(=O)C1CC1	0	·	·	-7[16.7 µM]	·	·
C[C@H](NC(=O)C[C@H]1C[C@@H]2c3cc(NS(C)(=O)=O)ccc3O[C@@H]2[C@H](CO)O1)c1ccccc1	0	·	·	2[16.7 µM]	·	·
CC(=O)Nc1ccc(S(=O)(=O)Nc2cccc(-c3nc4ccccc4o3)c2)cc1	·	-9	2	138*	8	0
O=C(Cc1ccccn1)NCC[C@H]1CC[C@H](NS(=O)(=O)c2ccccc2)[C@H](CO)O1	0	·	·	·	·	·
Cc1ccc(C(=O)N2CCN(c3ncnc4c(-c5ccccc5)nsc34)CC2)cc1	·	5	-2	·	·	6
S=c1[nH]nc(COc2ccccc2)n1/N=C/c1ccncc1	43*	-14	3	16	26	6
Cc1ccc(-n2nnnc2SCC(=O)N2c3ccccc3NC(=O)C2(C)C)cc1	·	10	1	160*	4	19
Cc1cccc(C)c1NC(=O)c1ccc(-n2cncn2)nc1	·	4	2	3	12	-2
C[C@H]1CN([C@@H](C)CO)C(=O)c2cccc(NS(C)(=O)=O)c2O[C@H]1CN(C)Cc1ccc2c(c1)OCO2	0	·	·	-5[16.7 µM]	·	·
Cc1ccc2nc(C)cc(C(=O)OCC(=O)Nc3c(C)n(C)n(-c4ccccc4)c3=O)c2c1	43*	15	-2	·	-15	2
COCC#Cc1ccc2c(c1)O[C@H](CN(C)Cc1ccccc1F)[C@@H](C)CN([C@@H](C)CO)S2(=O)=O	0	·	·	11[16.7 µM]	·	·
